Data taken from ChEMBL document CHEMBL4428122, “Design, synthesis, and biological characterization of novel PEG-linked dimeric modulators for CXCR4” (Bioorg Med Chem, 2016).
Active and inactive are the calls of the source. No cut-off for these calls is given here. Non-standard residues stand in square brackets, D forms with d. Residues, ends and D or L forms follow the SMILES beside them.

Key:
[1] = molecular target: T1, C-X-C chemokine receptor type 4 (Homo sapiens, UniProt P61073); test: Agonist activity at CXCR4 in human SupT1 cells assessed as increase in Ca2+ influx by fura-2/AM dye-based fluorescence analysis; assay type: functional, cell-based
T1 sequence (P61073 whole entry): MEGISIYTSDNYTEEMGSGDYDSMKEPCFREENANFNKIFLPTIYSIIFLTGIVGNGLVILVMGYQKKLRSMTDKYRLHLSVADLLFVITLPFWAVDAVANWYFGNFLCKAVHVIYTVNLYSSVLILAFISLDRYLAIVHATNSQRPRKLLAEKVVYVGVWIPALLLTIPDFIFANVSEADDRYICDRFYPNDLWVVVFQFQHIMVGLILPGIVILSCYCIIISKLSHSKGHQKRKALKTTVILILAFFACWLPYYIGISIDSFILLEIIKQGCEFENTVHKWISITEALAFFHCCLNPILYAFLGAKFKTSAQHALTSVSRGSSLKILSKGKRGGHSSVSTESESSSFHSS
Method in brief: (§1)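 They were loaded at 10^7 cells/mL with 2 μM fura-2/AM and 5 μM probenecid for 30 min, then resuspended at 2 × 10^6 cells/mL. After a 2 min baseline, peptide was added. Ex 340/380 nm, em 510 nm.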

[2] = molecular target: T1, C-X-C chemokine receptor type 4; test: Binding affinity to CXCR4 (unknown origin) expressed in CHO cells measured after 40 mins by 12G5 antibody competition assay; assay type: cell-based
[3] = molecular target: T1, C-X-C chemokine receptor type 4; test: Agonist activity at CXCR4 in human SupT1 cells assessed as increase Ca2+ influx at 2 uM by fura-2/AM dye-based fluorescence analysis; assay type: functional, cell-based; method in brief: as §1
SUP-T1 = test: Cytotoxicity against human SupT1 cells at 100 nM; assay type: cell-based; details: sup-t1, 0.1 µM
[4] = molecular target: T1, C-X-C chemokine receptor type 4; test: Antagonist activity at CXCR4 in human SupT1 cells assessed as inhibition of CXCL12-induced cell migration at 100 nM preincubated for 2 hrs followed by CXCL12 addition measured after 3 hrs by Cell titer-Blue reagent-based transwell assay
Method in brief: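 SUP-T1 cells were washed in RPMI1640 with 0.5% BSA, and 1 × 10^6 cells were incubated with peptide for 2 h. Cells were then seeded in upper transwell chambers (5 μm pores) over a lower chamber with 10 nM SDF-1α, or buffer alone for background. Migration ran 3 h at 37°C. Migrated cells were expressed as % of seeded cells. At least three independent experiments, mean ± S.E.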

[5] = molecular target: T1, C-X-C chemokine receptor type 4; test: Antagonist activity at CXCR4 in human SupT1 cells assessed as inhibition of CXCL12-induced Ca2+ influx preincubated for 2 to 3 mins prior CXCL12-stimulation by fura-2/AM dye-based fluorescence analysis; assay type: functional, cell-based
Method in brief: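 Fura-2/AM-loaded SUP-T1 cells (2 μM dye, 5 μM probenecid, 30 min; 2 × 10^6 cells/mL in Hepes pH 7.4 saline with Ca2+/Mg2+, glucose, 0.025% BSA) were pre-incubated with peptide for 2–3 min, then stimulated with SDF-1α. Fluorescence was read at ex 340/380 nm, em 510 nm.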

| inhibition [4] [%] | antagonist activity (qualitative) [5] | Compound | Activity (SUP-T1) | further results |
| --- | --- | --- | --- | --- |
|  |  | CC(C)C[C@@H](N)C(=O)NCC(=O)N[C@H](C)C(=O)N[C@H](CO)C(=O)N[C@H](Cc1c[nH]c2ccccc12)C(=O)N[C@H](Cc1cnc[nH]1)C(=O)N[C@H](CCCNC(=N)N)C(=O)N1CCC[C@@H]1C(=O)N[C@H](CC(=O)O)C(=O)N[C@H](CCCCN)C(=O)NCCOCCOCCOCCC(=O)N[C@@H](CCCCNC(=O)CCOCCOCCOCCNC(=O)[C@H](CC(C)C)NC(=O)[C@H](CO)NC(=O)[C@@H](NC(=O)[C@@H]1CCCN1C(=O)[C@@H](N)CCCCN)C(C)C)C(N)=O |  | Activity [1]: inactive |
|  |  | CC(C)C[C@@H](N)C(=O)NCC(=O)N[C@H](C)C(=O)N[C@H](CO)C(=O)N[C@H](Cc1c[nH]c2ccccc12)C(=O)N[C@H](Cc1cnc[nH]1)C(=O)N[C@H](CCCNC(=N)N)C(=O)N1CCC[C@@H]1C(=O)N[C@H](CC(=O)O)C(=O)N[C@H](CCCCN)C(=O)NC(=O)[C@@H](CCCCN)NC(=O)[C@@H](CC(=O)O)NC(=O)[C@H]1CCCN1C(=O)[C@@H](CCCNC(=N)N)NC(=O)[C@@H](Cc1cnc[nH]1)NC(=O)[C@@H](Cc1c[nH]c2ccccc12)NC(=O)[C@@H](CO)NC(=O)[C@@H](C)NC(=O)CNC(=O)[C@H](N)CC(C)C |  | IC50 ([2]; read-out: IC50): 0.462 µM |
|  |  | CC(C)C[C@@H](N)C(=O)NCC(=O)N[C@H](C)C(=O)N[C@H](CO)C(=O)N[C@H](Cc1c[nH]c2ccccc12)C(=O)N[C@H](Cc1cnc[nH]1)C(=O)N[C@H](CCCNC(=N)N)C(=O)N1CCC[C@@H]1C(=O)N[C@H](CC(=O)O)C(=O)N[C@H](CCCCN)C(=O)NCCOCCOCCOCCC(=O)N[C@@H](CCCCNC(=O)CCOCCOCCOCCNC(=O)[C@H](CCCNC(=N)N)NC(=O)[C@H](Cc1ccc(O)cc1)NC(=O)[C@H](CO)NC(=O)[C@H](CC(C)C)NC(=O)[C@H](CO)NC(=O)[C@@H](NC(=O)[C@@H]1CCCN1C(=O)[C@@H](N)CCCCN)C(C)C)C(N)=O |  | Activity [3]: Active |
|  |  | CC(C)C[C@@H](N)C(=O)NCC(=O)N[C@H](C)C(=O)N[C@H](CO)C(=O)N[C@H](Cc1c[nH]c2ccccc12)C(=O)N[C@H](Cc1cnc[nH]1)C(=O)N[C@H](CCCNC(=N)N)C(=O)N1CCC[C@@H]1C(=O)N[C@H](CC(=O)O)C(=O)N[C@H](CCCCN)C(=O)NCCOCCOCCOCCC(=O)N[C@@H](CCCCNC(=O)CCOCCOCCOCCOCCOCCNC(=O)[C@H](CO)NC(=O)[C@H](CC(C)C)NC(=O)[C@H](CO)NC(=O)[C@@H](NC(=O)[C@@H]1CCCN1C(=O)[C@@H](N)CCCCN)C(C)C)C(N)=O |  | Activity [1]: inactive |
| 67 |  | CC(C)C[C@@H](N)C(=O)NCC(=O)N[C@H](C)C(=O)N[C@H](CO)C(=O)N[C@H](Cc1c[nH]c2ccccc12)C(=O)N[C@H](Cc1cnc[nH]1)C(=O)N[C@H](CCCNC(=N)N)C(=O)N1CCC[C@@H]1C(=O)N[C@H](CC(=O)O)C(=O)N[C@H](CCCCN)C(=O)NCCOCCOCCOCCC(=O)NCCCC[C@H](NC(=O)CCOCCOCCOCCNC(=O)[C@@H](CCCCN)NC(=O)[C@@H](CC(=O)O)NC(=O)[C@H]1CCCN1C(=O)[C@@H](CCCNC(=N)N)NC(=O)[C@@H](Cc1cnc[nH]1)NC(=O)[C@@H](Cc1c[nH]c2ccccc12)NC(=O)[C@@H](CO)NC(=O)[C@@H](C)NC(=O)CNC(=O)[C@H](N)CC(C)C)C(N)=O | Non-Toxic |  |
|  |  | CC(C)C[C@@H](N)C(=O)NCC(=O)N[C@H](C)C(=O)N[C@H](CO)C(=O)N[C@H](Cc1c[nH]c2ccccc12)C(=O)N[C@H](Cc1cnc[nH]1)C(=O)N[C@H](CCCNC(=N)N)C(=O)N1CCC[C@@H]1C(=O)N[C@H](CC(=O)O)C(=O)N[C@H](CCCCN)C(=O)NCCOCCOCCOCCOCCOCCC(=O)N[C@@H](CCCCNC(=O)CCOCCOCCOCCOCCOCCNC(=O)[C@H](CCCNC(=N)N)NC(=O)[C@H](Cc1ccc(O)cc1)NC(=O)[C@H](CO)NC(=O)[C@H](CC(C)C)NC(=O)[C@H](CO)NC(=O)[C@@H](NC(=O)[C@@H]1CCCN1C(=O)[C@@H](N)CCCCN)C(C)C)C(N)=O |  | Activity [1]: inactive |
|  |  | H-KPVSLSYR-OH |  | IC50 ([2]; cho): Not Active |
| 28 | Active | CC(C)C[C@@H](N)C(=O)NCC(=O)N[C@H](C)C(=O)N[C@H](CO)C(=O)N[C@H](Cc1c[nH]c2ccccc12)C(=O)N[C@H](Cc1cnc[nH]1)C(=O)N[C@H](CCCNC(=N)N)C(=O)N1CCC[C@@H]1C(=O)NCCOCCOCCOCCC(=O)NCCCC[C@H](NC(=O)CCOCCOCCOCCNC(=O)[C@H]1CCCN1C(=O)[C@@H](CCCNC(=N)N)NC(=O)[C@@H](Cc1cnc[nH]1)NC(=O)[C@@H](Cc1c[nH]c2ccccc12)NC(=O)[C@@H](CO)NC(=O)[C@@H](C)NC(=O)CNC(=O)[C@H](N)CC(C)C)C(N)=O | Non-Toxic |  |
| 34 |  | CC(C)C[C@@H](N)C(=O)NCC(=O)N[C@H](C)C(=O)N[C@H](CO)C(=O)N[C@H](Cc1c[nH]c2ccccc12)C(=O)N[C@H](Cc1cnc[nH]1)C(=O)N[C@H](CCCNC(=N)N)C(=O)N1CCC[C@@H]1C(=O)NCCOCCOCCOCCOCCOCCC(=O)NCCCC[C@H](NC(=O)CCOCCOCCOCCOCCOCCNC(=O)[C@H]1CCCN1C(=O)[C@@H](CCCNC(=N)N)NC(=O)[C@@H](Cc1cnc[nH]1)NC(=O)[C@@H](Cc1c[nH]c2ccccc12)NC(=O)[C@@H](CO)NC(=O)[C@@H](C)NC(=O)CNC(=O)[C@H](N)CC(C)C)C(N)=O | Non-Toxic |  |
| 48 | Active | CC(C)C[C@@H](N)C(=O)NCC(=O)N[C@H](C)C(=O)N[C@H](CO)C(=O)N[C@H](Cc1c[nH]c2ccccc12)C(=O)N[C@H](Cc1cnc[nH]1)C(=O)N[C@H](CCCNC(=N)N)C(=O)N1CCC[C@@H]1C(=O)N[C@H](CC(=O)O)C(=O)N[C@H](CCCCN)C(=O)NCCOCCOCCOCCOCCOCCOCCOCCC(=O)NCCCC[C@H](NC(=O)CCOCCOCCOCCOCCOCCOCCOCCNC(=O)[C@@H](CCCCN)NC(=O)[C@@H](CC(=O)O)NC(=O)[C@H]1CCCN1C(=O)[C@@H](CCCNC(=N)N)NC(=O)[C@@H](Cc1cnc[nH]1)NC(=O)[C@@H](Cc1c[nH]c2ccccc12)NC(=O)[C@@H](CO)NC(=O)[C@@H](C)NC(=O)CNC(=O)[C@H](N)CC(C)C)C(N)=O | Non-Toxic |  |
|  | Active | CC(C)C[C@@H](N)C(=O)NCC(=O)N[C@H](C)C(=O)N[C@H](CO)C(=O)N[C@H](Cc1c[nH]c2ccccc12)C(=O)N[C@H](Cc1cnc[nH]1)C(=O)N[C@H](CCCNC(=N)N)C(=O)N1CCC[C@@H]1C(=O)N[C@H](CC(=O)O)C(=O)N[C@H](CCCCN)C(=O)NCCOCCOCCOCCOCCOCCC(=O)NCCCC[C@H](NC(=O)CCOCCOCCOCCOCCOCCNC(=O)[C@@H](CCCCN)NC(=O)[C@@H](CC(=O)O)NC(=O)[C@H]1CCCN1C(=O)[C@@H](CCCNC(=N)N)NC(=O)[C@@H](Cc1cnc[nH]1)NC(=O)[C@@H](Cc1c[nH]c2ccccc12)NC(=O)[C@@H](CO)NC(=O)[C@@H](C)NC(=O)CNC(=O)[C@H](N)CC(C)C)C(N)=O | Non-Toxic |  |
|  |  | CC(C)C[C@@H](N)C(=O)NCC(=O)N[C@H](C)C(=O)N[C@H](CO)C(=O)N[C@H](Cc1c[nH]c2ccccc12)C(=O)N[C@H](Cc1cnc[nH]1)C(=O)N[C@H](CCCNC(=N)N)C(=O)N1CCC[C@@H]1C(=O)N[C@H](CC(=O)O)C(=O)N[C@H](CCCCN)C(=O)N[C@H](CCCCNC(=O)[C@H](CCCNC(=N)N)NC(=O)[C@H](Cc1ccc(O)cc1)NC(=O)[C@H](CO)NC(=O)[C@H](CC(C)C)NC(=O)[C@H](CO)NC(=O)[C@@H](NC(=O)[C@@H]1CCCN1C(=O)[C@@H](N)CCCCN)C(C)C)C(N)=O |  | IC50 ([2]; read-out: IC50): 0.502 µM; Activity [1]: Active |
|  |  | CC(C)C[C@@H](N)C(=O)NCC(=O)N[C@H](C)C(=O)N[C@H](CO)C(=O)N[C@H](Cc1c[nH]c2ccccc12)C(=O)N[C@H](Cc1cnc[nH]1)C(=O)N[C@H](CCCNC(=N)N)C(=O)N1CCC[C@@H]1C(=O)N[C@H](CC(=O)O)C(=O)N[C@H](CCCCN)C(=O)O (H-[dL]G[dA][dS][dW][dH][dR][dP][dD][dK]-OH) |  | IC50 ([2]; read-out: IC50): 2 µM |

| Compound | inhibition [4] [%] | antagonist activity (qualitative) [5] | Activity (SUP-T1) | further results |
| --- | --- | --- | --- | --- |
| CC(C)C[C@@H](N)C(=O)NCC(=O)N[C@H](C)C(=O)N[C@H](CO)C(=O)N[C@H](Cc1c[nH]c2ccccc12)C(=O)N[C@H](Cc1cnc[nH]1)C(=O)N[C@H](CCCNC(=N)N)C(=O)N1CCC[C@@H]1C(=O)N[C@H](C)C(=O)N[C@H](CCCCN)C(=O)NCCOCCOCCOCCC(=O)NCCCC[C@H](NC(=O)CCOCCOCCOCCNC(=O)[C@@H](CCCCN)NC(=O)[C@@H](C)NC(=O)[C@H]1CCCN1C(=O)[C@@H](CCCNC(=N)N)NC(=O)[C@@H](Cc1cnc[nH]1)NC(=O)[C@@H](Cc1c[nH]c2ccccc12)NC(=O)[C@@H](CO)NC(=O)[C@@H](C)NC(=O)CNC(=O)[C@H](N)CC(C)C)C(N)=O | 21 | Active | Non-Toxic |  |
| CC(C)C[C@@H](N)C(=O)NCC(=O)N[C@H](C)C(=O)N[C@H](CO)C(=O)N[C@H](Cc1c[nH]c2ccccc12)C(=O)N[C@H](Cc1cnc[nH]1)C(=O)N[C@H](CCCNC(=N)N)C(=O)N[C@H](C)C(=O)N[C@H](CC(=O)O)C(=O)N[C@H](CCCCN)C(=O)NCCOCCOCCOCCC(=O)NCCCC[C@H](NC(=O)CCOCCOCCOCCNC(=O)[C@@H](CCCCN)NC(=O)[C@@H](CC(=O)O)NC(=O)[C@@H](C)NC(=O)[C@@H](CCCNC(=N)N)NC(=O)[C@@H](Cc1cnc[nH]1)NC(=O)[C@@H](Cc1c[nH]c2ccccc12)NC(=O)[C@@H](CO)NC(=O)[C@@H](C)NC(=O)CNC(=O)[C@H](N)CC(C)C)C(N)=O | 23 | Active | Non-Toxic |  |
